Assay results: publication PMC3201796 (Cell host & microbe, 2011)
Converted amounts (≈) assume the structure as drawn. Structures can show the parent of a compound that is named as a salt. Where two headings read alike, the source gives them in different places.

How the values were obtained:
HSV-1 = assay: HSV-1-infected athymic nude mice; type: in vivo; conditions: 1% gel, topical
Summary of the method: (§1)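 Female NMRI athymic nude or hairless mice (~20 g, ~4 weeks; groups of five) scarified over ~1 cm² lumbosacral area with HSV-1 KOS (5×10^3 PFU) or HSV-2 G (5×10^2). Test compound 1% in 100% DMSO or CAPRISA 004-type gel, topical twice daily for 5 days from 1-2 h post-infection; same vehicle without drug as placebo. Lesions and mortality recorded over one month; Kaplan-Meier survival, log-rank test.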

HSV-2 [1] = assay: HSV-2 cytopathicity in primary monocyte/macrophage cultures; type: cell-based; conditions: for Cytopathicity (CPE) (%): day 6, M/M
HSV-2 [2] = type: cell-based; conditions: M/M
HSV-2 [3] = type: cell-based; conditions: day 6, M/M
Cytostatic activity [4] = type: cell-based; conditions: human, HEL cells, non-infected
HEL cells = assay: Cytotoxicity by cell morphology; type: cell-based, human; conditions: HEL, non-infected, cell morphology
Summary of the method: (§2)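 Run in non-infected cultures in parallel with the antiviral assay. Cells exposed to test compound and examined microscopically at day 3. MCC is the lowest concentration giving a detectable change in cell morphology.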

PHKs = assay: Cytotoxicity by cell morphology; type: cell-based, human; conditions: non-infected
Summary of the method: as §2

HSV-2 [5] = assay: HSV-2-infected athymic nude mice; type: in vivo; conditions: 1% gel, topical
Summary of the method: as §1

Cytostatic activity [6] = type: cell-based; conditions: human, PHKs, non-infected
HIV-1 RT = HIV-1 RT (Human immunodeficiency virus type 1 group M subtype B, UniProt P03366); assay: HIV-1 reverse transcriptase assay; type: biochemical; conditions: competing dATP (3.2 μM); activated calf thymus DNA
Summary of the method: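 Reaction mix: Tris-HCl pH 7.5, DTT, MgCl2, BSA, activated calf thymus DNA, unlabelled dCTP, dTTP and dGTP, and [3H]dATP (3.2 µM) with diphosphate test compound at various concentrations. Started with recombinant HIV-1 RT and run 30 min at 37 °C. Stopped with ice-cold 5% TCA/pyrophosphate; acid-insoluble DNA caught on glass-fibre filters and counted by liquid scintillation.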

HSV-1 DNA polymerase = HSV-1 DNA polymerase (Human herpesvirus 1, UniProt P04293); assay: HSV-1 DNA polymerase assay; type: biochemical
Summary of the method: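 Recombinant HSV-1 DNA polymerase; 40 µl reactions with a Tris.HCl pH 7.5/DTT/MgCl₂ premix, BSA and activated calf thymus DNA. One radiolabelled dNTP was the competing substrate: [³H]dATP (3.2 µM), [³H]dGTP (2.8 µM), [³H]dTTP (1 µM) or [³H]dCTP (2.5 µM); unlabelled others present. Tenofovir-diphosphate added from 200, 20, 2, 0.2 µM solutions. 60 min at 37°C; stopped with ice-cold TCA/pyrophosphate; acid-insoluble DNA collected on glass-fibre filters.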

HIV-1 = conditions: lymphoid and cervico-vaginal tissues; ref Lisco et al., 2008; cited from earlier work
HSV-2G, HSV-2MS = assay: Human tonsillar tissue ex vivo infected with HSV-2; type: cell-based; conditions: data not shown
HSV-2 [7] = conditions: daily oral, co-formulation with FTC; ref Lama et al., 18th CROI 2011, # 1002; cited from earlier work

HSV-1 DNA polymerase, sequence (P04293 whole entry): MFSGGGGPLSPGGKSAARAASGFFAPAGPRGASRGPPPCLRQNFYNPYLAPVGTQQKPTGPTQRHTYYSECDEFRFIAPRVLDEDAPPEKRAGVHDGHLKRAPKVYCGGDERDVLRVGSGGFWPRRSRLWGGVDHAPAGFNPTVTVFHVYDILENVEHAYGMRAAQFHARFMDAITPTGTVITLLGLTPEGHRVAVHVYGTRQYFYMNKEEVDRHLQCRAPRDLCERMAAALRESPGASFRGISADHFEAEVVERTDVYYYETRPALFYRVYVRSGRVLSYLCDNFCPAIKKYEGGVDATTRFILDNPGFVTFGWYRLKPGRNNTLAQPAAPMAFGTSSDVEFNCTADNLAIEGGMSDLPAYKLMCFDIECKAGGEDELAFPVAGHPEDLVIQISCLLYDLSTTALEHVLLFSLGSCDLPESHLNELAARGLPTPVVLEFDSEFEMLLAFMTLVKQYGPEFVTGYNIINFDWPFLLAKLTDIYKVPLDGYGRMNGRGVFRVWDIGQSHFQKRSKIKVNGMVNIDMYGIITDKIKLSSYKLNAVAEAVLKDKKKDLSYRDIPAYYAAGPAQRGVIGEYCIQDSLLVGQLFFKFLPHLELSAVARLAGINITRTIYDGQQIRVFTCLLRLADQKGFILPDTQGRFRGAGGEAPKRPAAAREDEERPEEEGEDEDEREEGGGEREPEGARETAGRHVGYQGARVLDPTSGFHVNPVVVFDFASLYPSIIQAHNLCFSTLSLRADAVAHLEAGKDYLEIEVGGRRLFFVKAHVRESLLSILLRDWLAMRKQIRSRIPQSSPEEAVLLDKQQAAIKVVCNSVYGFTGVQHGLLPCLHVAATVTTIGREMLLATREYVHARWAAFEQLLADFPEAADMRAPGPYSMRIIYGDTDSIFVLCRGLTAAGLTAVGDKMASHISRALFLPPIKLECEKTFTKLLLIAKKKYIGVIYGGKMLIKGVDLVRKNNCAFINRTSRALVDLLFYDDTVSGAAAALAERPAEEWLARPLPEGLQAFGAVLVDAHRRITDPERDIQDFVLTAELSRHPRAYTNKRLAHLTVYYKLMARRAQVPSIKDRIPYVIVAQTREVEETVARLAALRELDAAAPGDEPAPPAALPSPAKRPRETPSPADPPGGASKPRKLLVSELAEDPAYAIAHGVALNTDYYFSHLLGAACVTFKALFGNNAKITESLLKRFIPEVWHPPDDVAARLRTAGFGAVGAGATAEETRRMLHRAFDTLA

Nc1ncnc2c1ncn2CCOCP(=O)(O)O [Adefovir, 9-[2-(phosphonylmethoxyethyl)adenine]]
performance in 1% gel-treated mice, HSV-1 vs HSV-2 (HSV-1): performed markedly better against HSV-1 than HSV-2
Cytopathicity (CPE) (%) (HSV-2 [1]; 0.2 μg/ml): 5%
Cytopathicity (CPE) (%) (HSV-2 [1]; 1 μg/ml): None
CPE suppression in M/M (HSV-2 [1]; 5 μg/ml): full CPE suppression
Cytopathicity (CPE) (%) (HSV-2 [1]; 5 μg/ml): None
Cytopathicity (CPE) (%) (HSV-2 [1]; 20 μg/ml): None
Cytopathicity (CPE) (%) (HSV-2 [1]; 100 μg/ml): None
Cytopathicity (CPE) (%) (HSV-2 [1]; 500 μg/ml): None
Virus production (TCID50/ml) (HSV-2 [2]; 0.04 μg/ml, day 6): 1×10^5 TCID50/ml
Virus production (TCID50/ml) (HSV-2 [2]; 0.2 μg/ml, day 6): 6×10^4 TCID50/ml
Virus production (TCID50/ml) (HSV-2 [2]; 1 μg/ml, day 6): 8×10^2 TCID50/ml
Virus production (TCID50/ml) (HSV-2 [2]; 5 μg/ml, day 6): No virus
Virus production (TCID50/ml) (HSV-2 [2]; 20 μg/ml, day 6): No virus
Virus production (TCID50/ml) (HSV-2 [2]; 100 μg/ml, day 6): No virus
Virus production (TCID50/ml) (HSV-2 [2]; 500 μg/ml, day 6 post infection): No virus
Virus production (PFU/ml) (HSV-2 [3]; 0.2 μg/ml): 9.9×10^3 PFU/ml
Virus production (PFU/ml) (HSV-2 [3]; 1 μg/ml): 2.5×10^2 PFU/ml
Virus production (PFU/ml) (HSV-2 [3]; 5 μg/ml): No virus
Virus production (PFU/ml) (HSV-2 [3]; 20 μg/ml): No virus
Virus production (PFU/ml) (HSV-2 [3]; 100 μg/ml): No virus
Virus production (PFU/ml) (HSV-2 [3]; 500 μg/ml): No virus
CC50 at 3 days (Cytostatic activity [4]): 100 ± 57 µg/mL (≈ 366 µM)
Cell toxicity MCC (minimum cytotoxic concentration) (HEL cells): >100 µg/mL
Cell toxicity MCC (minimum cytotoxic concentration) (PHKs): >50 µg/mL
performance in 1% gel-treated mice compared with tenofovir (HSV-2 [5]): virtually not superior to tenofovir against HSV-2
CC50 at 3 days (Cytostatic activity [6]): 17 ± 6 µg/mL (≈ 62.2 µM)

CC(Cn1cnc2c(N)ncnc21)OCP(=O)(O)OP(=O)(O)OP(=O)(O)O (stereo in doubt) [Tenofovir-diphosphate, Tenofovir diphosphate]
IC50 HIV-1 RT (HIV-1 RT): 1.3 µg/mL
IC50 herpesvirus DNA polymerase (HSV-1 DNA polymerase; competing dATP (3.2 μM)): 0.38 ± 0.03 µg/mL
IC50 herpesvirus DNA polymerase (HSV-1 DNA polymerase; competing dCTP (2.5 μM)): 25 ± 1.8 µg/mL
IC50 herpesvirus DNA polymerase (HSV-1 DNA polymerase; competing dGTP (2.8 μM)): 7.1 ± 5 µg/mL
IC50 herpesvirus DNA polymerase (HSV-1 DNA polymerase; competing dTTP (1 μM)): 8.5 ± 3.8 µg/mL

Nc1nc2c(ncn2COCCO)c(=O)[nH]1 [Acyclovir, 9-(2-hydroxyethoxy-methyl)guanine]
inhibition of HIV-1 in herpesvirus-coinfected tissues (HIV-1): efficiently inhibits HIV-1
CC50 at 3 days (Cytostatic activity [4]): 166 ± 17 µg/mL (≈ 737 µM)
Cell toxicity MCC (minimum cytotoxic concentration) (HEL cells): >100 µg/mL
Cell toxicity MCC (minimum cytotoxic concentration) (PHKs): >50 µg/mL
CC50 at 3 days (Cytostatic activity [6]): 132 µg/mL (≈ 586 µM)

Nc1ccn(C[C@@H](CO)OCP(=O)(O)O)c(=O)n1 [Cidofovir, (S)-1-(3-hydroxy-2-phosphonylmethoxypropyl)cytosine]
CC50 at 3 days (Cytostatic activity [4]): 82 ± 57 µg/mL (≈ 294 µM)
Cell toxicity MCC (minimum cytotoxic concentration) (HEL cells): >100 µg/mL
Cell toxicity MCC (minimum cytotoxic concentration) (PHKs): >50 µg/mL
CC50 at 3 days (Cytostatic activity [6]): 34 ± 20 µg/mL (≈ 122 µM)

Nc1ccn([C@@H]2CS[C@H](CO)O2)c(=O)n1 [lamivudine]
effect on HSV-2G replication (HSV-2G, HSV-2MS): no effect

CC(C)OC(=O)OCOP(=O)(CO[C@H](C)Cn1cnc2c(N)ncnc21)OCOC(=O)OC(C)C [tenofovir DF, tenofovir disoproxil fumarate]
effect on HSV-2 acquisition (HSV-2 [7]): did not reduce HSV-2 acquisition
